Assay results from ChEMBL document CHEMBL4334465, “SAR Studies on Aromatic Acylhydrazone-Based Inhibitors of Fungal Sphingolipid Synthesis as Next-Generation Antifungal Agents” (J Med Chem, 2019).
In brackets after ≈: the same amount, converted by molar mass. Activity calls are given as the source filed them. The calls are words filed in the database; no cut-off is given here.

Key:
Cryptococcus neoformans [1] = test: Antifungal activity against Cryptococcus neoformans H99 measured after 24 to 72 hrs; format: functional; conditions: var grubii H99
In short: (§1)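 Modified CLSI broth microdilution with inoculum per M27A3. Compounds were serially diluted 32 to 0.03 μg/mL. Media: C. neoformans in HEPES-buffered YNB without amino acids (pH 7.0, 2% glucose); Candida strains in YNB without ammonium sulfate or amino acids plus 1% asparagine (pH 7.0, 2% glucose); A. fumigatus in RPMI (pH 7.0, 2% glucose).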

Cryptococcus neoformans [2] = test: Fungicidal activity against Cryptococcus neoformans H99 measured after 24 hrs by time-kill assay; format: functional, var grubii H99
In short: (§2)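 Overnight C. neoformans washed in PBS and resuspended in HEPES-buffered YNB, pH 7.4. 2 × 10⁴ cells exposed to a range of drug concentrations in 10 mL with 0.5% DMSO final, at 37°C, 5% CO₂, shaking at 200 rpm. Aliquots sampled over 96 h, diluted and plated on YPD; CFU counted after 48 h at 30°C.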

A549 = test: Cytotoxicity against human A549 cells after 24 to 48 hrs by MTT assay; format: functional; conditions: read-out: LD50 (the source's name)
In short: (§3)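 A549 and HepG2 kept in DMEM with 10% FBS and 1% pen-strep. At passage 7, seeded at 10⁵ cells/well and allowed to adhere 14 h. Compound added at 0.03–128 μg/mL, untreated wells as controls. Incubation 37°C, 5% CO₂ for 24 or 48 h. MTT (5 mg/mL in PBS) added for 4 h, formazan dissolved in DMSO, OD570.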

HepG2 = test: Cytotoxicity against human HepG2 cells after 24 to 48 hrs by MTT assay; format: functional; conditions: read-out: LD50 (the source's name); in short: as §3
[3] = Selectivity index, ratio of LD50 for human A549 cells to MIC80 for Cryptococcus neoformans H99; format: toxicity; conditions: read-out: Selectivity Index
In short: (§4)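 SI = LD₅₀/MIC₈₀. Cytotoxicity: A549 or HepG2 cells (DMEM, 10% FBS, passage 7, 10⁵ cells/well) adhered 14 h, then exposed to 0.03–128 μg/mL for 24 or 48 h at 37°C, 5% CO₂; MTT 4 h, formazan dissolved in DMSO, read at 570 nm. MIC₈₀ against C. neoformans from broth microdilution in HEPES-buffered YNB, pH 7.0.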

[4] = Selectivity index, ratio of LD50 for human HepG2 cells to MIC80 for Cryptococcus neoformans H99; format: toxicity; conditions: read-out: Selectivity Index; in short: as §4
Cryptococcus neoformans [5] = test: Antifungal activity against Cryptococcus neoformans H99 assessed as FICI in presence of fluconazole; format: functional, var grubii H99
In short: (§5)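 Checkerboard combination scored by fractional inhibitory concentration index. Acylhydrazone serially diluted 16 to 0.015 μg/mL (11 dilutions). Partner drug in seven dilutions: fluconazole 12 to 0.19 μg/mL, amphotericin B 5 to 0.078 μg/mL, caspofungin, itraconazole or voriconazole 8 to 0.007 μg/mL.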

Candida albicans [6] = test: Antifungal activity against Candida albicans measured after 24 to 72 hrs; format: functional; in short: as §1
[Candida] auris [7] = Antifungal activity against Candida auris measured after 24 to 72 hrs; format: functional; conditions: Candidozyma auris; in short: as §1
Pichia kudriavzevii [8] = test: Antifungal activity against Candida krusei measured after 24 to 72 hrs; format: functional
In short: (§6)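 MIC by modified CLSI broth microdilution. Candida strains grown in YNB without ammonium sulfate or amino acids with 1% asparagine, pH 7.0, 2% glucose. Inoculum per CLSI M27A3. Compound serially diluted 32 to 0.03 μg/mL. Incubation 37°C, 5% CO₂, 24–72 h, then OD450. MIC80 taken as the lowest concentration giving 80% growth inhibition versus untreated control.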

Pichia kudriavzevii [9] = test: Antifungal activity against multi-drug resistant Candida krusei measured after 24 to 72 hrs; format: functional; in short: as §6
Candida parapsilosis [10] = test: Antifungal activity against Candida parapsilosis measured after 24 to 72 hrs; format: functional; conditions: Lodderomyces parapsilosis; in short: as §1
Aspergillus fumigatus [11] = test: Antifungal activity against Aspergillus fumigatus measured after 24 to 72 hrs; format: functional; in short: as §1
Candida albicans [12] = test: Antifungal activity against Candida albicans assessed as FICI in presence of fluconazole; format: functional; in short: as §5
Pichia kudriavzevii [13] = test: Antifungal activity against Candida krusei 6258 assessed as FICI in presence of fluconazole; format: functional; in short: as §5
[Candida] auris [14] = Antifungal activity against Candida auris assessed as FICI in presence of fluconazole; format: functional, Candidozyma auris; in short: as §5
Candida parapsilosis [15] = test: Antifungal activity against Candida parapsilosis assessed as FICI in presence of fluconazole; format: functional; in short: as §5
Aspergillus fumigatus [16] = test: Antifungal activity against Aspergillus fumigatus assessed as FICI in presence of fluconazole; format: functional; in short: as §5
Cryptococcus neoformans [17] = test: Antifungal activity against Cryptococcus neoformans H99 assessed as FICI in presence of voriconazole; format: functional, var grubii H99; in short: as §5
Candida albicans [18] = test: Antifungal activity against Candida albicans assessed as FICI in presence of voriconazole; format: functional; in short: as §5
Pichia kudriavzevii [19] = test: Antifungal activity against fluconazole-resistant Candida krusei assessed as FICI in presence of voriconazole; format: functional
In short: (§7)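 Checkerboard in 96-well plate. Test compound diluted 16 to 0.015 μg/mL (11 dilutions) against the partner drug in seven dilutions: fluconazole 12 to 0.19 μg/mL, caspofungin, itraconazole or voriconazole 8 to 0.007 μg/mL. Fractional inhibitory concentration index (FICI) calculated from the combinations.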

Pichia kudriavzevii [20] = test: Antifungal activity against Candida krusei 6258 assessed as FICI in presence of voriconazole; format: functional; in short: as §5
[Candida] auris [21] = Antifungal activity against Candida auris assessed as FICI in presence of voriconazole; format: functional, Candidozyma auris; in short: as §5
Candida parapsilosis [22] = test: Antifungal activity against Candida parapsilosis assessed as FICI in presence of voriconazole; format: functional; in short: as §5
Aspergillus fumigatus [23] = test: Antifungal activity against Aspergillus fumigatus assessed as FICI in presence of voriconazole; format: functional; in short: as §5
Cryptococcus neoformans [24] = test: Antifungal activity against Cryptococcus neoformans H99 assessed as FICI in presence of itraconazole; format: functional, var grubii H99; in short: as §5
Candida albicans [25] = test: Antifungal activity against Candida albicans assessed as FICI in presence of itraconazole; format: functional; in short: as §5
Pichia kudriavzevii [26] = test: Antifungal activity against fluconazole-resistant Candida krusei assessed as FICI in presence of itraconazole; format: functional; in short: as §7
Pichia kudriavzevii [27] = test: Antifungal activity against Candida krusei 6258 assessed as FICI in presence of itraconazole; format: functional; in short: as §5
[Candida] auris [28] = Antifungal activity against Candida auris assessed as FICI in presence of itraconazole; format: functional, Candidozyma auris; in short: as §5
Candida parapsilosis [29] = test: Antifungal activity against Candida parapsilosis assessed as FICI in presence of itraconazole; format: functional; in short: as §5
Aspergillus fumigatus [30] = test: Antifungal activity against Aspergillus fumigatus assessed as FICI in presence of itraconazole; format: functional; in short: as §5
Candida albicans [31] = test: Antifungal activity against Candida albicans assessed as FICI in presence of caspofungin; format: functional; in short: as §5
Pichia kudriavzevii [32] = test: Antifungal activity against fluconazole-resistant Candida krusei assessed as FICI in presence of caspofungin; format: functional; in short: as §7
Pichia kudriavzevii [33] = test: Antifungal activity against Candida krusei 6258 assessed as FICI in presence of caspofungin; format: functional; in short: as §5
[Candida] auris [34] = Antifungal activity against Candida auris assessed as FICI in presence of caspofungin; format: functional, Candidozyma auris; in short: as §5
Candida parapsilosis [35] = test: Antifungal activity against Candida parapsilosis assessed as FICI in presence of caspofungin; format: functional; in short: as §5
Cryptococcus neoformans [36] = test: Antifungal activity against Cryptococcus neoformans H99 assessed as FICI in presence of amphotericin B; format: functional, var grubii H99; in short: as §5
Cryptococcus neoformans [37] = test: Fungicidal activity against Cryptococcus neoformans H99 measured up to 96 hrs by time-kill assay; format: functional, organism-based; conditions: var grubii H99; in short: as §2
Cryptococcus neoformans [38] = test: Fungicidal activity against Cryptococcus neoformans H99 measured after 12 hrs by time-kill assay; format: functional, var grubii H99; in short: as §2
Cryptococcus neoformans [39] = test: Antifungal activity against Cryptococcus neoformans H99 infected in CBA/J mouse assessed as increase in survival at 1.2 mg/kg, ip; format: functional, organism-based; conditions: var grubii H99

SMILES | MIC80 (Cryptococcus neoformans [1]) | MFC100 (Cryptococcus neoformans [2]) | CC50 (A549) | CC50 (HepG2) | selectivity ratio [3] | selectivity ratio [4] | fractional inhibitory concentration index (FICI) (Cryptococcus neoformans [5]) | MIC80 (Candida albicans [6]) | MIC80 ([Candida] auris [7]) | MIC80 (Pichia kudriavzevii [8]) | MIC80 (Pichia kudriavzevii [9]) | MIC80 (Candida parapsilosis [10]) | MIC80 (Aspergillus fumigatus [11]) | fractional inhibitory concentration index (FICI) (Candida albicans [12]) | fractional inhibitory concentration index (FICI) (Pichia kudriavzevii [13]) | fractional inhibitory concentration index (FICI) ([Candida] auris [14]) | fractional inhibitory concentration index (FICI) (Candida parapsilosis [15]) | fractional inhibitory concentration index (FICI) (Aspergillus fumigatus [16]) | fractional inhibitory concentration index (FICI) (Cryptococcus neoformans [17]) | fractional inhibitory concentration index (FICI) (Candida albicans [18]) | also measured
O=C(N/N=C/c1cc(Br)cc(Br)c1O)c1ccc(Br)c(Br)c1 | 0.06 µg/mL (≈ 0.108 µM) | 0.12 µg/mL (≈ 0.216 µM) | 64 µg/mL (≈ 115 µM) | 64 µg/mL (≈ 115 µM) | 1070 | 1070 | 0.237 | > 16 µg/mL | 16 µg/mL (≈ 28.8 µM) | > 16 µg/mL | 4 µg/mL (≈ 7.2 µM) | 16 µg/mL (≈ 28.8 µM) | > 16 µg/mL | 0.563 | 1 | 1.001 | 2.015 | 2 | 0.247 | 0.271 | fractional inhibitory concentration index (FICI) (Pichia kudriavzevii [19]): 0.31; fractional inhibitory concentration index (FICI) (Pichia kudriavzevii [20]): 0.254; fractional inhibitory concentration index (FICI) ([Candida] auris [21]): 1.001; fractional inhibitory concentration index (FICI) (Candida parapsilosis [22]): 1.03; fractional inhibitory concentration index (FICI) (Aspergillus fumigatus [23]): 1.031; fractional inhibitory concentration index (FICI) (Cryptococcus neoformans [24]): 0.247; fractional inhibitory concentration index (FICI) (Candida albicans [25]): 0.37; fractional inhibitory concentration index (FICI) (Pichia kudriavzevii [26]): 0.528; fractional inhibitory concentration index (FICI) (Pichia kudriavzevii [27]): 0.153; fractional inhibitory concentration index (FICI) ([Candida] auris [28]): 1.12; fractional inhibitory concentration index (FICI) (Candida parapsilosis [29]): 2.007; fractional inhibitory concentration index (FICI) (Aspergillus fumigatus [30]): 0.281; fractional inhibitory concentration index (FICI) (Candida albicans [31]): 0.5; fractional inhibitory concentration index (FICI) (Pichia kudriavzevii [32]): 0.121; fractional inhibitory concentration index (FICI) (Pichia kudriavzevii [33]): 0.125; fractional inhibitory concentration index (FICI) ([Candida] auris [34]): 0.501; fractional inhibitory concentration index (FICI) (Candida parapsilosis [35]): 1.001; fractional inhibitory concentration index (FICI) (Cryptococcus neoformans [36]): 0.247; Activity (Cryptococcus neoformans [37]): Dose-dependent effect
O=C(N/N=C/c1ccc(Br)cc1O)c1cc(Br)cc(Br)c1O | 0.06 µg/mL (≈ 0.122 µM) | 0.12 µg/mL (≈ 0.243 µM) | 32 µg/mL (≈ 64.9 µM) | 32 µg/mL (≈ 64.9 µM) | 533 | 533 | 0.24 | 2 µg/mL (≈ 4.06 µM) | 0.5 µg/mL (≈ 1.01 µM) | 0.25 µg/mL (≈ 0.507 µM) | 0.25 µg/mL (≈ 0.507 µM) | 2 µg/mL (≈ 4.06 µM) | 4 µg/mL (≈ 8.11 µM) | 2 | 0.501 | 0.531 | 1.015 | 2 | 0.24 | 0.375 | MFC100 (Cryptococcus neoformans [38]): 0.12 µg/mL (≈ 0.243 µM); fractional inhibitory concentration index (FICI) (Pichia kudriavzevii [19]): 0.018; fractional inhibitory concentration index (FICI) (Pichia kudriavzevii [20]): 0.129; fractional inhibitory concentration index (FICI) ([Candida] auris [21]): 0.252; fractional inhibitory concentration index (FICI) (Candida parapsilosis [22]): 0.135; fractional inhibitory concentration index (FICI) (Aspergillus fumigatus [23]): 0.188; fractional inhibitory concentration index (FICI) (Cryptococcus neoformans [24]): 0.247; fractional inhibitory concentration index (FICI) (Candida albicans [25]): 0.188; fractional inhibitory concentration index (FICI) (Pichia kudriavzevii [26]): 0.023; fractional inhibitory concentration index (FICI) (Pichia kudriavzevii [27]): 0.183; fractional inhibitory concentration index (FICI) ([Candida] auris [28]): 0.18; fractional inhibitory concentration index (FICI) (Candida parapsilosis [29]): 0.508; fractional inhibitory concentration index (FICI) (Aspergillus fumigatus [30]): 1.016; fractional inhibitory concentration index (FICI) (Candida albicans [31]): 0.508; fractional inhibitory concentration index (FICI) (Pichia kudriavzevii [33]): 2.002; fractional inhibitory concentration index (FICI) ([Candida] auris [34]): 2; fractional inhibitory concentration index (FICI) (Candida parapsilosis [35]): 2; fractional inhibitory concentration index (FICI) (Cryptococcus neoformans [36]): 0.261; Activity (Cryptococcus neoformans [37]): Dose-dependent effect
OC(Cn1cncn1)(Cn1cncn1)c1ccc(F)cc1F |  |  |  |  |  |  |  |  |  |  |  |  |  |  |  |  |  |  |  |  | Activity (Cryptococcus neoformans [39]): Active
